Source: ChEMBL document CHEMBL5696444 (Nat Commun, 2017)

How the values were obtained:
HCT-116 [1] = experiment: Induction of cell cycle arrest in human HCT-116 cells assessed as G2/M phase at 1 uM incubated for 24 hrs by flow cytometry analysis (Rvb=17.9%); format: functional
[2] = molecular target: Ephrin type-A receptor 2 (Homo sapiens) (UniProt P29317); experiment: Inhibition of EPHA2 (unknown origin) at 1000 nM in the presence of ATP by Kinome scan method relative to control
[3] = molecular target: Ephrin type-A receptor 2 (Homo sapiens) (UniProt P29317); experiment: Inhibition of EPHA2 (unknown origin) at 100 nM in the presence of ATP by Kinome scan method relative to control
[4] = Stability of compound in tissue culture medium assessed as remaining parent compound at 5.38 uM incubated for 24 hrs; format: physicochemical; conditions: read-out: Stability
[5] = molecular target: Aurora kinase A (Homo sapiens) (UniProt O14965); experiment: Inhibition of AURKA (unknown origin) at 1000 nM in the presence of ATP by Kinome scan method relative to control
Chain of Aurora kinase A (Homo sapiens) (O14965 whole entry): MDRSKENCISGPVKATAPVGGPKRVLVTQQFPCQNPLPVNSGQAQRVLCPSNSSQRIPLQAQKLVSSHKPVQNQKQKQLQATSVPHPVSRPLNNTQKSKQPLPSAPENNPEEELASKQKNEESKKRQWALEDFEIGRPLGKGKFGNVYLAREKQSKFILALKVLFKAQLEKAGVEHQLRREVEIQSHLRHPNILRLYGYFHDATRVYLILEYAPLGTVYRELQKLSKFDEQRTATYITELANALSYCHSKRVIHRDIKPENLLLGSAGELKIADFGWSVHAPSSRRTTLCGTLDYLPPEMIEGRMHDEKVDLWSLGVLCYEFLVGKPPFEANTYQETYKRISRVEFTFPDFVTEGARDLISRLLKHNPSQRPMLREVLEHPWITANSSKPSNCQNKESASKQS

[6] = molecular target: Mitogen-activated protein kinase 11 (Homo sapiens) (UniProt Q15759); experiment: Inhibition of MAPK11 (unknown origin) at 1000 nM in the presence of ATP by Kinome scan method relative to control
HCT-116 [7] = experiment: Induction of apoptosis in human HCT-116 cells assessed as viable cells at 5 uM incubated for > 6 hrs by annexin V/PI staining based analysis (Rvb=90.04%); format: functional; conditions: read-out: Activity
[8] = molecular target: Dual specificity protein kinase CLK1 (Homo sapiens) (UniProt P49759); experiment: Inhibition of CLK (unknown origin) in human 184-hTERT cells assessed as induction in alternative splicing effect in S6K skipped exon incubated for 6 hrs by RT-PCR analysis; format: cell-based; conditions: dose 0.2-5 µM
Chain of Dual specificity protein kinase CLK1 (Homo sapiens) (P49759 whole entry, looked up, canonical isoform): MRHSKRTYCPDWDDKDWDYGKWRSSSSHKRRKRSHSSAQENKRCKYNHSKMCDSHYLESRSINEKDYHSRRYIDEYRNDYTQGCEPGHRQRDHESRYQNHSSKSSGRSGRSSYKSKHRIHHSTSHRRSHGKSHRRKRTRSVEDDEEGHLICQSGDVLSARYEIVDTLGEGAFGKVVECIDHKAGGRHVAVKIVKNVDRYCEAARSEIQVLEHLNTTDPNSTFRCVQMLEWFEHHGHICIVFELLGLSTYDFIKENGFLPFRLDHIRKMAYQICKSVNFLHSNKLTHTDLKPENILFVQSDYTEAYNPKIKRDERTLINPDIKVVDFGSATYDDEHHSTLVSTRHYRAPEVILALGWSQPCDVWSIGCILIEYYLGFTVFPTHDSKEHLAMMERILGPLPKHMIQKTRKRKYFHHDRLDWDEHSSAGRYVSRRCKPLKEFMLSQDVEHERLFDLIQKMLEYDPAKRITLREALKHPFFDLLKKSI
How it was run: (§1)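 Cells exposed to graded T3 concentrations for 6 h (chosen to avoid cytotoxicity), with a DMSO vehicle control. Total RNA was reverse-transcribed with oligo-dT primers. Targeted splice or conjoined-gene products were quantified by real-time qPCR or by targeted next-generation sequencing. Conjoined-gene isoform expression was normalized to a sequenced housekeeping gene.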

HCT-116 [9] = experiment: Induction of cell cycle arrest in human HCT-116 cells assessed as G2/M phase at 0.5 uM incubated for 6 hrs by flow cytometry analysis (Rvb=25.8%); format: functional
HCT-116 [10] = experiment: Induction of cell cycle arrest in human HCT-116 cells assessed as S phase at 5 uM incubated for 24 hrs by flow cytometry analysis (Rvb=46.4%); format: functional
[11] = molecular target: Serine/threonine-protein kinase Nek2 (Homo sapiens) (UniProt P51955); experiment: Inhibition of NEK2 (unknown origin) at 1000 nM in the presence of ATP by Kinome scan method relative to control
HCT-116 [12] = experiment: Induction of apoptosis in human HCT-116 cells assessed as viable cells at 1 uM incubated for > 6 hrs by annexin V/PI staining based analysis (Rvb=90.04%); format: functional; conditions: read-out: Activity
[13] = molecular target: Proto-oncogene tyrosine-protein kinase ROS (Homo sapiens) (UniProt P08922); experiment: Inhibition of ROS1 (unknown origin) at 100 nM in the presence of ATP by Kinome scan method relative to control
[14] = molecular target: Death-associated protein kinase 1 (Homo sapiens) (UniProt P53355); experiment: Inhibition of DAPK1 (unknown origin) at 100 nM in the presence of ATP by Kinome scan method relative to control
[15] = molecular target: Mitogen-activated protein kinase 8 (Homo sapiens) (UniProt P45983); experiment: Inhibition of MAPK8 (unknown origin) at 1000 nM in the presence of ATP by Kinome scan method relative to control
Chain of Mitogen-activated protein kinase 8 (Homo sapiens) (P45983 whole entry): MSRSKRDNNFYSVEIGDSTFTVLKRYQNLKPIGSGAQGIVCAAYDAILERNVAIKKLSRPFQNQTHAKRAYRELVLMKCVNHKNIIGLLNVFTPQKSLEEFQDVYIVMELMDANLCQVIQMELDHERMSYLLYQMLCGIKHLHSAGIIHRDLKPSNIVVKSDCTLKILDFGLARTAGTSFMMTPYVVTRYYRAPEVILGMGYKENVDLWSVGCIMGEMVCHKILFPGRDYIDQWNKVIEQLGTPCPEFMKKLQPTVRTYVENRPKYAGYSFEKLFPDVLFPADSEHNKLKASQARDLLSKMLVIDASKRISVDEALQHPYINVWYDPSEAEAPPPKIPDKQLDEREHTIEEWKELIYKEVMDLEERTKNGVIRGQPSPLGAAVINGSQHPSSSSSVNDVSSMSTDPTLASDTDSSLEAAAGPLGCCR

[16] = molecular target: MAP kinase-activated protein kinase 2 (Homo sapiens) (UniProt P49137); experiment: Inhibition of MAPKAPK2 (unknown origin) at 100 nM in the presence of ATP by Kinome scan method relative to control
HCT-116 [17] = experiment: Induction of apoptosis in human HCT-116 cells assessed as necrosis cells at 0.1 uM incubated for > 6 hrs by annexin V/PI staining based analysis (Rvb=0.55%); format: functional
HCT-116 [18] = experiment: Induction of cell cycle arrest in human HCT-116 cells assessed as sub G0/G1 phase at 0.1 uM incubated for 6 hrs by flow cytometry analysis (Rvb=1.6%); format: functional
HCT-116 [19] = experiment: Induction of apoptosis in human HCT-116 cells assessed as viable cells at 0.1 uM incubated for > 6 hrs by annexin V/PI staining based analysis (Rvb=90.04%); format: functional; conditions: read-out: Activity
[20] = molecular target: Dual specificity protein kinase CLK1 (Homo sapiens) (UniProt P49759); experiment: Inhibition of CLK (unknown origin) in human HCT-116 cells assessed as induction in alternative splicing effect in S6K skipped exon incubated for 6 hrs by RT-PCR analysis; format: cell-based; conditions: dose 0.2-5 µM; how it was run: as §1
HCT-116 [21] = experiment: Induction of apoptosis in human HCT-116 cells assessed as late apoptosis at 5 uM incubated for > 6 hrs by annexin V/PI staining based analysis (Rvb=6.12%); format: functional
[22] = molecular target: Serine/threonine-protein kinase mTOR (Homo sapiens) (UniProt P42345); experiment: Inhibition of FRAP1 (unknown origin) at 100 nM in the presence of ATP by Kinome scan method relative to control
[23] = molecular target: T1, Cyclin-dependent kinase 1/cyclin B1 (Homo sapiens) (UniProt P06493+P14635); experiment: Inhibition of CDK1/cyclin B (unknown origin) at 100 nM in the presence of ATP by Kinome scan method relative to control; format: protein-complex assay
T1 sequence (P06493 whole entry, looked up): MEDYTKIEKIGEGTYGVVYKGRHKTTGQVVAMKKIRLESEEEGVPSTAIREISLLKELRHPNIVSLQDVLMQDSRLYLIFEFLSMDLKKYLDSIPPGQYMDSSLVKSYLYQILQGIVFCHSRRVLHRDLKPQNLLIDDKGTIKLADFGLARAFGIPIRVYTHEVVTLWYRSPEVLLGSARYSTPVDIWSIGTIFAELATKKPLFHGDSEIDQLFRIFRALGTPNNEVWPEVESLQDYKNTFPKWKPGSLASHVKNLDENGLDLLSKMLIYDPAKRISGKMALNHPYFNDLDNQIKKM
T1 sequence (P14635 whole entry, looked up): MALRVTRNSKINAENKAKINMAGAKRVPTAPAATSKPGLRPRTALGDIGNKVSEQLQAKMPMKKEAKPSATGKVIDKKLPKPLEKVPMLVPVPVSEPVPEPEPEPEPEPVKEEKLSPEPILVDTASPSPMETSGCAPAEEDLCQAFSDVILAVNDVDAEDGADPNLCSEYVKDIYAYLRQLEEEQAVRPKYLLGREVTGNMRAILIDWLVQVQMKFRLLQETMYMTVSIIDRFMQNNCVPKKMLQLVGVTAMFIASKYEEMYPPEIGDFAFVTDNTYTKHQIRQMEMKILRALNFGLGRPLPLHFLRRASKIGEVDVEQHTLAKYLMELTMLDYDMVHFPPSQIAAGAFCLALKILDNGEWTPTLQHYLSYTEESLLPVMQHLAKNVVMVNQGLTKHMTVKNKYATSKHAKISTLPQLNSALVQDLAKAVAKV

[24] = molecular target: AMP-activated protein kinase (AMPK) alpha-1/beta-1/gamma-1 (Homo sapiens) (UniProt P54619+Q9Y478+Q13131); experiment: Inhibition of AMPK A1/B1/G1 (unknown origin) at 1000 nM in the presence of ATP by Kinome scan method relative to control; format: protein-complex assay
[25] = molecular target: Cyclin-dependent kinase 5/CDK5 activator 1 (Homo sapiens) (UniProt Q00535+Q15078); experiment: Inhibition of CDK5/p25 (unknown origin) at 1000 nM in the presence of ATP by Kinome scan method relative to control; format: protein-complex assay
Chain of Cyclin-dependent kinase 5/CDK5 activator 1 (Homo sapiens) (Q00535 whole entry): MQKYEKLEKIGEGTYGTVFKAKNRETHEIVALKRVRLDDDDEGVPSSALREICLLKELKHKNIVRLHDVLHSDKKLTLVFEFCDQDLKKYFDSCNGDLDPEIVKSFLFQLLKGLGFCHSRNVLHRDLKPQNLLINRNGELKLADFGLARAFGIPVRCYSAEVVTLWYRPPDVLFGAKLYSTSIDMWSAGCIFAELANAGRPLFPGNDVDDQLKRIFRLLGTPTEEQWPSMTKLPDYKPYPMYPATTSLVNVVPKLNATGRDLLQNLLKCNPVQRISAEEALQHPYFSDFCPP
Chain of Cyclin-dependent kinase 5/CDK5 activator 1 (Homo sapiens) (Q15078 99-307 partner limits assumed): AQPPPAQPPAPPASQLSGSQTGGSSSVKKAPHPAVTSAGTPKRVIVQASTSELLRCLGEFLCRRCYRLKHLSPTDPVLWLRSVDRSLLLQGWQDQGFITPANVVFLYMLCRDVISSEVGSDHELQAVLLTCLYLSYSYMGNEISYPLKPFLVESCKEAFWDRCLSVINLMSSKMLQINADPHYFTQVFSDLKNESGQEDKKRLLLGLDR

[26] = molecular target: T1, Cyclin-dependent kinase 1/cyclin B1 (Homo sapiens); experiment: Inhibition of CDK1/cyclin B (unknown origin) at 1000 nM in the presence of ATP by Kinome scan method relative to control; format: protein-complex assay
HCT-116 [27] = experiment: Cytotoxicity against human HCT-116 cells assessed as inhibition of cell viability incubated for > 24 hrs; format: functional
[28] = molecular target: Homeodomain-interacting protein kinase 2 (Homo sapiens) (UniProt Q9H2X6); experiment: Inhibition of HIPK2 (unknown origin) at 1000 nM in the presence of ATP by Kinome scan method relative to control
HCT-116 [29] = experiment: Induction of cell cycle arrest in human HCT-116 cells assessed as G2/M phase at 0.1 uM incubated for 24 hrs by flow cytometry analysis (Rvb=17.9%); format: functional
[30] = molecular target: Focal adhesion kinase 1 (Homo sapiens) (UniProt Q05397); experiment: Inhibition of PTK2 (unknown origin) at 1000 nM in the presence of ATP by Kinome scan method relative to control
Chain of Focal adhesion kinase 1 (Homo sapiens) (Q05397 2-1052 limits assumed): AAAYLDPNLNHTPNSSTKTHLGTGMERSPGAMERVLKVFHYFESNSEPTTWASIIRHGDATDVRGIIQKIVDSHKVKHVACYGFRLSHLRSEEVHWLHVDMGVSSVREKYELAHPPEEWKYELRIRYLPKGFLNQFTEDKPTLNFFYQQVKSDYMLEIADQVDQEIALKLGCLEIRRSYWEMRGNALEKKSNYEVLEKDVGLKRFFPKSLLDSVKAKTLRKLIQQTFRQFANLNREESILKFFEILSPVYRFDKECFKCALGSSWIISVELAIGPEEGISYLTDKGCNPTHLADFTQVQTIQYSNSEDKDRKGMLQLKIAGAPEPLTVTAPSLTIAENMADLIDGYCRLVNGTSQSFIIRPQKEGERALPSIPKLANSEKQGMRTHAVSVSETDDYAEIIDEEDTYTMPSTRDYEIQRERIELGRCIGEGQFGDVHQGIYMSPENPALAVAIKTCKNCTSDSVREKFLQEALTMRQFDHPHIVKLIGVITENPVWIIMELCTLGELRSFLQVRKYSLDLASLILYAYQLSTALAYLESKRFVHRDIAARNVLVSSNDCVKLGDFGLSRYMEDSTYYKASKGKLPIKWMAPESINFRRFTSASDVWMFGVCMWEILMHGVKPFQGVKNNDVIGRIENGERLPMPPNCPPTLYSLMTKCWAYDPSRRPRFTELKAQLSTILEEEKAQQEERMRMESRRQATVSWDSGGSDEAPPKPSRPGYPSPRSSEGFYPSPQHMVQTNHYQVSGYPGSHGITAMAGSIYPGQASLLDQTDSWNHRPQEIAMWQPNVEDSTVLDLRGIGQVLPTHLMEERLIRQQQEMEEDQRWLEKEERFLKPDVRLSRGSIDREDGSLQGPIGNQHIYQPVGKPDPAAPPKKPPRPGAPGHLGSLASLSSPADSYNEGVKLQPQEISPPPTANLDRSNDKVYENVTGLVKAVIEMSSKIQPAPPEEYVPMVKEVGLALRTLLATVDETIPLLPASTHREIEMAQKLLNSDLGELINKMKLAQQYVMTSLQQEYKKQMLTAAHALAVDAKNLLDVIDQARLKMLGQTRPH

[31] = molecular target: Mitogen-activated protein kinase 1 (Homo sapiens) (UniProt P28482); experiment: Inhibition of MAPK1 (unknown origin) at 100 nM in the presence of ATP by Kinome scan method relative to control
[32] = molecular target: Calcium/calmodulin-dependent protein kinase type 1 (Homo sapiens) (UniProt Q14012); experiment: Inhibition of CAMK1 (unknown origin) at 1000 nM in the presence of ATP by Kinome scan method relative to control
Chain of Calcium/calmodulin-dependent protein kinase type 1 (Homo sapiens) (Q14012 whole entry, looked up): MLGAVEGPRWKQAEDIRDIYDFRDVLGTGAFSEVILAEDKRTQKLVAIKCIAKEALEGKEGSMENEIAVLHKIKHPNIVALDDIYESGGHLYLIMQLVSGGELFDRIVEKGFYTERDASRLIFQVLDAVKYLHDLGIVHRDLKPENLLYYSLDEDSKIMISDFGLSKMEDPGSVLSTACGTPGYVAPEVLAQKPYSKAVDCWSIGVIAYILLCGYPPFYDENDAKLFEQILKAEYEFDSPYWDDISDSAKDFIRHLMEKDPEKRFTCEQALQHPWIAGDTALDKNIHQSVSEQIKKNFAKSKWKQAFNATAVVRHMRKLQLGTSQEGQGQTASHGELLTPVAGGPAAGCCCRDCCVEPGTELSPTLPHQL

Chain of Ephrin type-A receptor 2 (Homo sapiens) (P29317 whole entry): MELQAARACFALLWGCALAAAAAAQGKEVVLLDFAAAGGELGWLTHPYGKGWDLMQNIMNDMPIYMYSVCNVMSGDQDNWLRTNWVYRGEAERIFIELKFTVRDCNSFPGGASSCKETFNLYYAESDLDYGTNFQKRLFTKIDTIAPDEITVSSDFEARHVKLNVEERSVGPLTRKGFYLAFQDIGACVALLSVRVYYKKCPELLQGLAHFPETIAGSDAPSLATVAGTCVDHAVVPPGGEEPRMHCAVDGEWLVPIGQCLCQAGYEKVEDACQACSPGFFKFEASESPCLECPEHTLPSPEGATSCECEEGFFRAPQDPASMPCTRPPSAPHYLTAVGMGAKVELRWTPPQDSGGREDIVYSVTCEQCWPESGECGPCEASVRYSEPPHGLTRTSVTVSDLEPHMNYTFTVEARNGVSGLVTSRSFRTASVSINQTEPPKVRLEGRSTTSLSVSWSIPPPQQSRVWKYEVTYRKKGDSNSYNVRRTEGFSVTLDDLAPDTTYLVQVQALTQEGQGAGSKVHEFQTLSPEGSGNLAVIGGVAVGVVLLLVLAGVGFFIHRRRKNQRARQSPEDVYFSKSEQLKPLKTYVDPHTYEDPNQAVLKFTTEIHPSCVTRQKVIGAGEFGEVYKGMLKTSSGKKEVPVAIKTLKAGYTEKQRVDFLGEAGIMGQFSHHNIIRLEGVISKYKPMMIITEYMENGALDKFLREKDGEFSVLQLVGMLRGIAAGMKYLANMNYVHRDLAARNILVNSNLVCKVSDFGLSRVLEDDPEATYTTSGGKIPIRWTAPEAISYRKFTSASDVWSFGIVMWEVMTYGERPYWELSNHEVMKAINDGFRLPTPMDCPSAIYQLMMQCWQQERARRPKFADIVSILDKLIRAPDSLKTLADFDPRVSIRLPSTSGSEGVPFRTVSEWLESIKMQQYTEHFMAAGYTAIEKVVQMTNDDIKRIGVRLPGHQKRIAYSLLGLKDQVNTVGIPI

## CN1CCN(C(=O)C(C)(C)c2ccc(C(=O)Nc3cn4cc(-c5ccncc5)ccc4n3)cc2)CC1 [T3-CLK]
HCT-116 [1]
  Activity: 46%
[2]
  inhibition: -6%
[3]
  inhibition: -4%
[4]
  remaining at 24 h, 5.38 µM: 98.8%
[5]
  inhibition: 9%
[6]
  inhibition: 1%
HCT-116 [7]
  viability at 5 µM: 86.6%
[8]
  inhibition: Dose-Dependent Effect
HCT-116 [9]
  Activity: 34.8%
HCT-116 [10]
  Activity: 45.5%
[11]
  inhibition: 24%
HCT-116 [12]
  viability at 1 µM: 88.4%
[13]
  inhibition: -4%
[14]
  inhibition: -4%
[15]
  inhibition: 3%
[16]
  inhibition: 4%
HCT-116 [17]
  Activity: 0.75%
HCT-116 [18]
  Activity: 1.5%
HCT-116 [19]
  viability at 0.1 µM: 87.8%
[20]
  inhibition: Dose-Dependent Effect
HCT-116 [21]
  Activity: 8.23%
[22]
  inhibition: -6%
[23]
  inhibition: 8%
[24]
  inhibition: 0%
[25]
  inhibition: 1%
[26]
  inhibition: 7%
HCT-116 [27]
  GI: 0.133 µM
[28]
  inhibition: -2%
HCT-116 [29]
  Activity: 20.7%
[30]
  inhibition: -7%
[31]
  inhibition: 3%
[32]
  inhibition: 5%
